Kir21 block: blocks the mouse Kir2.1 inward-rectifier potassium channel. hit rate 0.85% among 310,000. B-score at 10 µM. HEK293-Kir2.1, FluxOR thallium flux fluorescence; hits give low values;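 active means fluorescence ratio B-score at or below minus 3 SD of library scores, with starting-brightness B-score within 2 SD, cut at about -4.2 in these data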;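 further: channel flux triggered by added potassium and thallium sulfate stimulus; B-score of peak minus minimum fluorescence over baseline after thallium stimulus; more negative B-score means stronger Kir2.1 block with less thallium influx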
Target sequence (P35561 whole entry, looked up): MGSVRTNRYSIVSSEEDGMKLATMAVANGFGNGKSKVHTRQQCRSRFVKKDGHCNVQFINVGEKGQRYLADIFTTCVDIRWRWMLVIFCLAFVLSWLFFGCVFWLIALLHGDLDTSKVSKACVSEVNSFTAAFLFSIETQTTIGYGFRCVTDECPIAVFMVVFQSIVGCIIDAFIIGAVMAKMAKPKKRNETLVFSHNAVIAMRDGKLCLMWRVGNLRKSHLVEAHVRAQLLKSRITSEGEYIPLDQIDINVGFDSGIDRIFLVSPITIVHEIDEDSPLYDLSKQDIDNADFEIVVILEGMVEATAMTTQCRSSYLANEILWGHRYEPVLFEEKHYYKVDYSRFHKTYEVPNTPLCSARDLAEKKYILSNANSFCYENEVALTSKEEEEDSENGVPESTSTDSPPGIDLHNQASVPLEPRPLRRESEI
TRPC6 act: activates the mouse TRPC6 cation channel. Q61143. HEK293-TRPC6 membrane potential dye fluorescence; hits give high values. B-score at 10 µM. hit rate 0.13% among 310,000;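 active means B-score of the integrated fluorescence ratio above library mean plus 3 SD, and starting fluorescence ratio within library mean plus 5 SD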;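 further: higher score means more depolarization so channel activation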
TRPC4 agonist: opens the mouse TRPC4 cation channel. hit rate 0.49% among 310,000. B-score at 10 µM. Q9QUQ5. AID 2237. HEK293 TRPC4beta/mu-opioid, Fluo4 calcium fluorescence; hits give high values;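 active means B-score above 5 SD of library B-scores, and initial fluorescence ratio not above library mean plus 5 SD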;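 further: positive B-score marks a calcium rise read as TRPC4 activation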
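Test system: HEK293 cells stably co-expressing mouse TRPC4beta and mu-opioid receptor | Schedule: Fluo4 dye loading 45 min at room temperature, 110 s recording | Measured by: Kinetic Fluo4 calcium fluorescence, 5 s baseline at 1 Hz | Evaluation: B score of integrated ratio | Controls: Buffer (low) and maximal DAMGO (high)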
TRPC4 potent: allosterically enhances the mouse TRPC4 cation channel; Q9QUQ5; HEK293 TRPC4beta/mu-opioid, DAMGO EC20, Fluo-4 Ca2+ flux; hits give high values; B-score at 10 µM; hit rate 0.42% among 310,000;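 active means B-score of calcium response area above 5 SD of library B-scores, with initial fluorescence ratio within 5 SD of library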
TRPC6 inh: mouse TRPC6 channel inhibition; hit rate 1.1% among 310,000; HEK293-TRPC6, membrane potential dye, ACh-evoked depolarization; hits give low values; Q61143; B-score at 10 µM; AID 2553;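 active means B-score under library mean minus 3 SD, initial fluorescence not abnormally high, positive integrated signal ratio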;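 further: B-score derived from integrated fluorescence ratio over the kinetic read; more negative B-score means stronger inhibition of depolarization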
TRPC4 block: inhibitors of mouse TRPC4 channel. Q9QUQ5. HEK293 TRPC4beta/mu-opioid, DAMGO-evoked Fluo4 calcium flux; hits give low values. B-score at 10 µM. hit rate 0.39% among 300,000;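 active means B-score over 3 SD under the library average, no early fluorescence shift, positive overall ratio signal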
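Assay system – HEK293 line stably carrying TRPC4beta and mu-opioid receptor · Doses – single dose · Detection – Fluo4 calcium-dye fluorescence, kinetic read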
TRPC4 sel inh 2: second selectivity test of TRPC6 inhibitors: effect on mouse TRPC4. shares compounds with TRPC6 inh. hit rate 42% among 920. HEK293 TRPC4/MOR, membrane potential dye fluorescence; channel activated by saturating DAMGO dose. inhibition, % at 10 µM;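 active means compounds whose fluorescence signal differed from control wells by over 3 SD, either direction, in both duplicate plates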
TRPC4 spec: selectivity of TRPC6 inhibitors: effect on mouse TRPC4; hit rate 61% among 920; activity change, negative = inhibition, % at 10 µM; HEK293 TRPC4/mu-opioid, membrane potential fluorescence; shares compounds with TRPC6 inh;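 active means rise or fall in signal beyond 3 SD of buffer-only wells in both replicate plates, either sign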;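 further: integrated kinetic ratio of fluorescence range over baseline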
HEK293 MPD ctr 2-1: parental HEK293 nonspecific activity of TRPC6 inhibitors, second screen | shares compounds with TRPC6 inh | parental HEK293 membrane potential dye fluorescence; maximal acetylcholine challenge after compound addition | signal change vs control, % at 10 µM | hit rate 31% among 920 | AID 2779;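 active means membrane potential signal moving either way by over 3 SD of the maximum-effect control, in both duplicate plates, meaning non-specific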
HEK293 MPD ctr-1: counter-screen for TRPC6 inhibitors: effect in parental HEK293 cells | shares compounds with TRPC6 inh | parental HEK293 membrane potential dye fluorescence | membrane potential signal change, % at 10 µM | hit rate 60% among 920 | AID 2780;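 active means membrane potential signal shifting up or down by more than 3 SD of buffer-only wells, on both duplicate plates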
HEK293 MPD ctr-2: parental HEK293 nonspecific activity of TRPC6 modulators; hit rate 51% among 2,400; membrane potential signal change, % at 10 µM; membrane potential dye fluorescence; shares compounds with TRPC6 inh;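 active means membrane potential signal moves up or down beyond 5 SD from buffer-only wells, on both duplicate plates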
HEK293 MPD ctr 2-2: second check of TRPC6 modulator effects in parental HEK293 cells; membrane potential dye fluorescence; after compound, maximal acetylcholine stimulation; hit rate 14% among 2,400; inhibition, % at 10 µM; shares compounds with TRPC6 inh;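 active means membrane potential signal drops by more than 5 SD from the mean control signal, in both duplicate plates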
TRPC4/MOR mod: tests whether TRPC6 modulators also affect mouse TRPC4; shares compounds with TRPC6 inh; HEK293 TRPC4/mu-opioid, membrane potential fluorescence; percent change from control (negative = decrease, positive = increase), % at 10 µM; hit rate 69% among 2,400; AID 488927;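 active means membrane potential signal moved up or down beyond 5 SD of buffer control wells, in both duplicate plates, actives on both sides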
TRPC4 ctr inh 2: mouse TRPC4 off-target activity of TRPC6 modulators, second screen; HEK293 TRPC4/mu-opioid, membrane potential dye fluorescence; stimulated with maximal-effect DAMGO; shares compounds with TRPC6 inh; inhibition, % at 10 µM; hit rate 55% among 2,400; AID 488928;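 active means drop in membrane potential signal beyond 5 SD of the control wells in both duplicate plates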;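 further: TRPC4 counter screen for TRPC6 hits run under conditions tuned for TRPC6 not TRPC4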
TRPC6 block conf: confirmation of mouse TRPC6 inhibitors. HEK293-TRPC6, membrane potential dye, ACh-evoked depolarization. AID 488960. inhibition, % at 10 µM. shares compounds with TRPC6 inh. hit rate 43% among 3,300;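 active means fluorescence ratio falls more than 5 SD below the full-stimulation control mean, in both duplicate runs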;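 further: integrated fluorescence ratio of peak minus minimum over baseline after agonist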
TRPC6 act confirm: confirmation of mouse TRPC6 activators; shares compounds with TRPC6 inh; HEK293-TRPC6 membrane potential dye fluorescence, FDSS; activation, % at 10 µM; hit rate 11% among 2,800;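 active means ratio signal rise beyond 5 SD above unstimulated control wells' mean, seen in both duplicate runs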
Each line names hits and unclear results; the compound was inactive in the other large screens (follow-up assays come after a bar, where shown). In the library only some 2.9% were active in any assay of this set; here they are far more common.

C=CCOC(=O)C1=C(C)NC(=O)NC1c1cc2c(cc1Br)OCO2 (stereo not drawn)	none
CN(CCOc1cccc2ccccc12)Cc1ccccc1	none
N#C/C(=C/c1ccc(N2CCCCC2)o1)C(=O)Nc1ccc2ccccc2c1	TRPC6 act 79.7 | HEK293 MPD ctr-2 844.0% | HEK293 MPD ctr 2-2 inactive | TRPC4/MOR mod 233.0% | TRPC4 ctr inh 2 inactive | TRPC6 block conf inactive | TRPC6 act confirm 274.0%
CCC(C)NC(=O)c1ccc(C2SCC(=O)N2Cc2ccccc2)cc1 (stereo not drawn)	TRPC6 inh -7.58 | TRPC4 sel inh 2 inactive | TRPC4 spec inactive | HEK293 MPD ctr 2-1 inactive | HEK293 MPD ctr-1 inactive | TRPC6 block conf inactive | TRPC6 act confirm inactive
Oc1cccc2ccc(Nc3ccccn3)nc12	TRPC6 inh -9.1 | TRPC4 sel inh 2 inactive | TRPC4 spec -15% | HEK293 MPD ctr 2-1 inactive | HEK293 MPD ctr-1 -180% | TRPC6 block conf inactive | TRPC6 act confirm inactive
C/C(=N\O)C1CCCCC1	none
CN(C)/C=C/C(=O)c1ccc(OCCN(C)c2ccccn2)cc1	TRPC6 inh -6.72 | TRPC4 sel inh 2 46.0% | TRPC4 spec 37.3% | HEK293 MPD ctr 2-1 inactive | HEK293 MPD ctr-1 inactive | TRPC6 block conf inactive | TRPC6 act confirm inactive
CC1(C)CC(=O)C(C=NCCN2CCN(C3CC(=O)N(c4ccc(F)cc4)C3=O)CC2)=C(O)C1 (stereo not drawn)	none
CC(C)Sc1n[nH]c(=O)n1-c1ccccc1	none
CC(Oc1ccc(F)cc1F)C(=O)NNC(=S)NCC1CCCO1 (stereo not drawn)	none
CCc1c(O)nc(SCC(=O)N2CCc3cc(OC)c(OC)cc3[C@@H]2C)[nH]c1=O	none
CC(C)Cc1nnc(NC(=O)c2cc([N+](=O)[O-])ccc2N2CCOCC2)s1	TRPC6 inh -5.2 | HEK293 MPD ctr-2 inactive | HEK293 MPD ctr 2-2 inactive | TRPC4/MOR mod inactive | TRPC4 ctr inh 2 inactive | TRPC6 block conf inactive | TRPC6 act confirm inactive
O=C(NCC1CCN(c2ccc(S(=O)(=O)N3CCOCC3)cc2)CC1)c1cccc(Cl)c1	TRPC6 inh -6.26 | HEK293 MPD ctr-2 inactive | HEK293 MPD ctr 2-2 inactive | TRPC4/MOR mod -30.5% | TRPC4 ctr inh 2 inactive | TRPC6 block conf 45.0% | TRPC6 act confirm inactive
CCOC(=O)c1cnc2ccc(OC)cc2c1NCCN1CCOCC1	none
CC(C)(C)c1cc(/C=N/NC(=O)C[n+]2ccccc2)cc(C(C)(C)C)c1O	none
COc1ccc(/C=N/NC(=O)c2nn(-c3ccc(Cl)cc3)c(=O)c3c(N)scc23)cc1	TRPC6 inh -6 | HEK293 MPD ctr-2 -77% | HEK293 MPD ctr 2-2 inactive | TRPC4/MOR mod -22% | TRPC4 ctr inh 2 36% | TRPC6 block conf inactive | TRPC6 act confirm inactive
c1cnc2c(C3NCCc4c3[nH]c3ccccc43)cccc2c1 (stereo not drawn)	TRPC6 inh -6.6 | HEK293 MPD ctr-2 inactive | HEK293 MPD ctr 2-2 inactive | TRPC4/MOR mod inactive | TRPC4 ctr inh 2 71.5% | TRPC6 block conf 49.5% | TRPC6 act confirm inactive
CN(CC(=O)Nc1ccc(S(N)(=O)=O)cc1)C1CCCCC1	none
Cc1ccc2ccccc2[n+]1CCCS(=O)(=O)[O-]	none
O=C(NC1CCN(Cc2ccccc2)CC1)c1cn(-c2ccccc2)nc1-c1cccnc1	TRPC6 inh -5.6 | HEK293 MPD ctr-2 91% | HEK293 MPD ctr 2-2 inactive | TRPC4/MOR mod inactive | TRPC4 ctr inh 2 52% | TRPC6 block conf 41% | TRPC6 act confirm inactive
Cc1ccc(OCCCN2CCOCC2)cc1	none
CC(=O)c1ccc(OCC(O)CN2CCOCC2)cc1 (stereo not drawn)	none
Cc1ccc(Sc2c([N+](=O)[O-])c(C)nn2C)cc1	TRPC6 inh -8.32 | TRPC4 sel inh 2 inactive | TRPC4 spec inactive | HEK293 MPD ctr 2-1 -4.0% | HEK293 MPD ctr-1 inactive | TRPC6 block conf 84.7% | TRPC6 act confirm inactive
CC(OC(=O)Cn1[nH]c(=O)c2ccccc2c1=O)C(=O)c1ccccc1 (stereo not drawn)	none
CC(C)(C)NCc1cc(Cl)ccc1OCc1ccccc1F	TRPC6 act 17.8, TRPC6 inh -8.09 | HEK293 MPD ctr-2 487.5% | HEK293 MPD ctr 2-2 inactive | TRPC4/MOR mod 105.5% | TRPC4 ctr inh 2 84.5% | TRPC6 block conf 100.0% | TRPC6 act confirm 152.5%
O=C(CCCOc1ccc(Cl)cc1Cl)N1CCN(c2ccccn2)CC1	TRPC6 inh -9.34 | TRPC4 sel inh 2 inactive | TRPC4 spec 0.1% | HEK293 MPD ctr 2-1 inactive | HEK293 MPD ctr-1 1.5% | TRPC6 block conf inactive
O=C(NC1CCN(Cc2ccccc2)CC1)C1COc2ccccc2O1 (stereo not drawn)	TRPC6 inh -5.7 | HEK293 MPD ctr-2 104% | HEK293 MPD ctr 2-2 86% | TRPC4/MOR mod 12% | TRPC4 ctr inh 2 29% | TRPC6 block conf 72%
CC(C)(C)N=C1NN=C(c2ccc(Cl)cc2)CS1	none
O=C(NCCSc1ncc(-c2ccc(F)cc2)[nH]1)c1ccc2c(c1)OCO2	TRPC6 inh -5.79 | HEK293 MPD ctr-2 inactive | HEK293 MPD ctr 2-2 inactive | TRPC4/MOR mod inactive | TRPC4 ctr inh 2 inactive | TRPC6 block conf inactive | TRPC6 act confirm inactive
